{
  "source": "ChEMBL document CHEMBL4024711",
  "about": "“Design, synthesis and biological evaluation of novel nitric oxide-donating protoberberine derivatives as antitumor agents” (Eur J Med Chem, 2017)",
  "key": {"HepG2": {"system": "HepG2", "assay": "Cytotoxicity against human HepG2 cells after 72 hrs by MTT assay", "format": "functional, cell-based", "conditions": "HepG2, 72 h", "method_in_brief": "(§1)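 MTT assay. Cells were plated and grown 24 h at 37 °C, 5% CO2, then exposed to compound in medium with 0.1% DMSO for 72 h. MTT (5 mg/mL in PBS) was added for 4 h and absorbance read at 490 nm. IC50 was taken from dose-response curves; at least three independent experiments.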"}, "[1]": {"assay": "Induction of NO release assessed as nitrite formation in PBS at 100 uM up to 300 mins by Griess assay", "method_in_brief": "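Compound at 100 μM was incubated at 37 °C in PBS, pH 7.4, containing 2% DMSO and 5.0 mM L-cysteine, in acellular or HepG2 cell lysates, and sampled over time. Samples were mixed with Griess reagent at 37 °C for 15 min and read at 540 nm. Nitrite was quantified against a sodium nitrite standard curve, in triplicate.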"}, "H22": {"system": "H22", "assay": "Antitumor activity against human H22 cells xenografted in ICR mouse assessed as tumor growth inhibition at 20 mg/kg, iv administered once daily for 21 days measured post last dose relative to control", "conditions": "504 h, read-out: TGI"}, "HL-60": {"system": "HL-60", "assay": "Cytotoxicity against human HL60 cells after 72 hrs by MTT assay", "format": "functional, cell-based", "conditions": "HL-60, 72 h", "method_in_brief": "as §1"}, "L02": {"system": "L02", "assay": "Cytotoxicity against human LO2 cells after 72 hrs by MTT assay", "format": "cell-based", "conditions": "L02, 72 h", "method_in_brief": "as §1"}, "HCT-116": {"system": "HCT-116", "assay": "Cytotoxicity against human HCT116 cells after 72 hrs by MTT assay", "format": "functional, cell-based", "conditions": "HCT-116, 72 h", "method_in_brief": "as §1"}, "SMMC-7721": {"system": "SMMC-7721", "assay": "Cytotoxicity against human SMMC7721 cells after 72 hrs by MTT assay", "format": "functional, cell-based", "conditions": "SMMC-7721, 72 h", "method_in_brief": "as §1"}},
  "note": "The source made the active and inactive calls. No cut-off for these calls is given here.",
  "data": [
    {"compound": "COc1ccc2c(Br)c3[n+](cc2c1OCCCCCCCCO[N+](=O)[O-])CCc1cc2c(cc1-3)OCO2", "values": [
      {"measurement": "IC50", "setting": "HepG2", "value": 4.14, "unit": "µM"},
      {"measurement": "Activity", "setting": "[1]", "value": "Active"}
    ]},
    {"compound": "O=P1(N(CCCl)CCCl)NCCCO1", "note": "(centres undefined) [CYCLOPHOSPHAMIDE ANHYDROUS]", "values": [
      {"measurement": "inhibition in vivo at 20 mg/kg", "setting": "H22", "value": 67.1, "unit": "%"}
    ]},
    {"compound": "COc1ccc2cc3[n+](cc2c1OCCCCCCCCO[N+](=O)[O-])CCc1cc2c(cc1-3)OCO2", "values": [
      {"measurement": "IC50", "setting": "HL-60", "value": 1.42, "unit": "µM"},
      {"measurement": "IC50", "setting": "HepG2", "value": 2.47, "unit": "µM"},
      {"measurement": "IC50", "setting": "L02", "value": 33.8, "unit": "µM"},
      {"measurement": "IC50", "setting": "HCT-116", "value": 1.58, "unit": "µM"},
      {"measurement": "IC50", "setting": "SMMC-7721", "value": 2.82, "unit": "µM"},
      {"measurement": "Activity", "setting": "[1]", "value": "Active"}
    ]},
    {"compound": "COc1ccc2cc3[n+](cc2c1OC(=O)CCCCCCCO[N+](=O)[O-])CCc1cc2c(cc1-3)OCO2", "values": [
      {"measurement": "IC50", "setting": "HepG2", "value": "> 100", "unit": "µM"},
      {"measurement": "Activity", "setting": "[1]", "value": "Active"}
    ]},
    {"compound": "COc1ccc2cc3[n+](cc2c1OCCCCCCCCCCO[N+](=O)[O-])CCc1cc2c(cc1-3)OCO2", "values": [
      {"measurement": "IC50", "setting": "HepG2", "value": 4.34, "unit": "µM"}
    ]},
    {"compound": "COc1ccc2cc3[n+](cc2c1OCCCO[N+](=O)[O-])CCc1cc2c(cc1-3)OCO2", "values": [
      {"measurement": "IC50", "setting": "HepG2", "value": 22, "unit": "µM"}
    ]},
    {"compound": "COc1ccc2cc3[n+](cc2c1OCCCCO[N+](=O)[O-])CCc1cc2c(cc1-3)OCO2", "values": [
      {"measurement": "IC50", "setting": "HepG2", "value": 18.4, "unit": "µM"},
      {"measurement": "Activity", "setting": "[1]", "value": "Active"}
    ]},
    {"compound": "COc1cc2c(cc1OC)-c1cc3ccc(OC)c(OCCCCCCCCCCO[N+](=O)[O-])c3c[n+]1CC2", "values": [
      {"measurement": "IC50", "setting": "HepG2", "value": 5.59, "unit": "µM"}
    ]},
    {"compound": "COc1ccc2cc3[n+](cc2c1OCCO[N+](=O)[O-])CCc1cc2c(cc1-3)OCO2", "values": [
      {"measurement": "IC50", "setting": "HepG2", "value": 25.2, "unit": "µM"}
    ]},
    {"compound": "COc1cc2c(cc1OC)-c1cc3ccc(OC)c(OCCCCCCCCCCCCO[N+](=O)[O-])c3c[n+]1CC2", "values": [
      {"measurement": "IC50", "setting": "HepG2", "value": 2.55, "unit": "µM"}
    ]},
    {"compound": "COc1ccc2cc3[n+](cc2c1OC(=O)CCCCCO[N+](=O)[O-])CCc1cc2c(cc1-3)OCO2", "values": [
      {"measurement": "IC50", "setting": "HepG2", "value": "> 100", "unit": "µM"}
    ]}
  ]
}
